Like-named read-outs stand apart in the source and are kept apart here.
Tests used:
Format in all cases: binding, HIV-1
[1] = tested on: 5'-32P labeled RRE SL-IIB; assay: RNase footprinting; conditions: branched peptide 0-20 μM, concentration-dependent, upper stem region
Method in brief: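 RRE SL-IIB dephosphorylated, then 5′-end labeled with [γ-32P]ATP and T4 polynucleotide kinase. Labeled RNA (10 nM) plus unlabeled SL-IIB (200 nM) refolded (95 °C 3 min, snap-cooled on ice). Incubated with peptide on ice 4 h in 10 mM Tris pH 7, 100 mM KCl, 10 mM MgCl2. RNase V1 0.002 Units, 10 min on ice; quenched. Run on 12% PAGE/7.5 M urea beside an alkaline hydrolysis ladder. Read by autoradiography.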

[2] = biological target: 2-AP-labeled RRE SL-IIB RNA; conditions: for Kd: at least duplicate, ± SD
Method in brief: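 2-AP-labelled RRE SL-IIB RNA (0.1 μM, refolded at 95 °C for 3 min and snap-cooled) with 10-fold excess unlabelled competitor (loop/bulge-deleted RRE RNA, RRE SL-IIB DNA or TAR RNA). Branched peptide titrated 0-20 μM in phosphate buffer (10 mM KPi, 100 mM KCl, 1 mM MgCl2, 20 mM NaCl, pH 7.0). Excitation 310 nm; fluorescence decrease at 372 nm. Kd from Hill-equation fit; at least duplicate, SD.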

234 nt NL4-3 RRE RNA = assay: SHAPE-MaP footprinting; conditions: cutoff +/- 0.3

Substance: (DLL)2KLGBY [4B3]
- protection from RNase V1 cleavage [1]: reduced cleavage at G53, C54, and C65
- Kd ([2]; RRE IIB in the presence of 10× RRE DNA): 1480 ± 30 nM
- Kd ([2]; RRE IIB in the presence of 10× TAR RNA): 3520 ± 520 nM
- loss of binding affinity ([2]; in the presence of No Bulge RRE RNA competitor): ~3 fold
- loss of binding affinity ([2]; in the presence of RRE DNA competitor): ~3 fold
- increase of Kd against RRE IIB ([2]; in the presence of TAR RNA competitor): approximately 10 fold
- change in 1M7 reactivity (234 nt NL4-3 RRE RNA; 1:1 RNA:BP ratio): decreased reactivity was observed at nt 28
- change in 1M7 reactivity (234 nt NL4-3 RRE RNA; in the presence of 4B3, ratio not stated): nt 46, which forms non-canonical base pairing upon Rev,[12] exhibited increased reactivity

From article PMC6476629 (Bioorganic & medicinal chemistry, 2019)
